What was measured:
rats [1] = assay: Sciatic nerve block model; format: in vivo, rat; details: 62.3 mmol/L near sciatic nerve; for motor block duration: extensor postural thrust; for duration of effective sensory blockade: hotplate test
Method in brief: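 Test compound (62.3 mmol/L) was injected near the sciatic nerve. Hind limbs were tested every 30 min until back to pre-test baseline. Sensory: paw withdrawal latency on a 55 °C hotplate, timed by stopwatch. Motor: extensor postural thrust in grams on a digital balance. Recovery was 50% of baseline.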

rats [2] = assay: Cutaneous trunci pinprick model; format: in vivo, rat; details: 62.3 mmol/L
Method in brief: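 Male SD rats under 1%–3% isoflurane had about 6 cm × 6 cm of back shaved, swabbed with alcohol and split into four areas. Test compound (62.3 mmol/L) was given by s.c. infiltration. Pinprick scored 1 for no response and 0 for response. Duration ran from onset to expiration, expressed as mean-score MPE. Effective block was ≥50% MPE; complete block was 100% MPE.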

rats [3] = assay: Plantar incisional pain model; format: in vivo, rat; details: 0.2 mL near incision
Method in brief: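 Rats with a plantar incision received test compound or saline, 0.2 mL, near the incision. Local anesthesia was assessed by von Frey stimulation of the lateral sole.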

rats [4] = assay: CFA-induced chronic plantar inflammatory pain model; format: in vivo, rat; details: 62.3 mmol/L, 0.2 mL subcutaneous at swollen foot
Method in brief: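 Male SD rats (6–8 weeks, 250–300 g) under 1%–3% isoflurane had CFA injected into the right foot. Test compound (62.3 mmol/L, 0.2 mL) or equal-volume saline was given s.c. at the swollen site. Electronic von Frey stimulation to the side of the foot every 10 min after onset. Anesthesia failed when the value fell to half the limb-weight-to-baseline difference or below.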

NaV1.5 = NaV1.5 (Homo sapiens, UniProt Q14524); assay: Cell membrane chromatography; format: binding; details: capacity factor k′; reflects potential cardiac toxicity; k′ < 0 labeled as 0
Sequence of NaV1.5 (Q14524 whole entry, the tested form may be a part): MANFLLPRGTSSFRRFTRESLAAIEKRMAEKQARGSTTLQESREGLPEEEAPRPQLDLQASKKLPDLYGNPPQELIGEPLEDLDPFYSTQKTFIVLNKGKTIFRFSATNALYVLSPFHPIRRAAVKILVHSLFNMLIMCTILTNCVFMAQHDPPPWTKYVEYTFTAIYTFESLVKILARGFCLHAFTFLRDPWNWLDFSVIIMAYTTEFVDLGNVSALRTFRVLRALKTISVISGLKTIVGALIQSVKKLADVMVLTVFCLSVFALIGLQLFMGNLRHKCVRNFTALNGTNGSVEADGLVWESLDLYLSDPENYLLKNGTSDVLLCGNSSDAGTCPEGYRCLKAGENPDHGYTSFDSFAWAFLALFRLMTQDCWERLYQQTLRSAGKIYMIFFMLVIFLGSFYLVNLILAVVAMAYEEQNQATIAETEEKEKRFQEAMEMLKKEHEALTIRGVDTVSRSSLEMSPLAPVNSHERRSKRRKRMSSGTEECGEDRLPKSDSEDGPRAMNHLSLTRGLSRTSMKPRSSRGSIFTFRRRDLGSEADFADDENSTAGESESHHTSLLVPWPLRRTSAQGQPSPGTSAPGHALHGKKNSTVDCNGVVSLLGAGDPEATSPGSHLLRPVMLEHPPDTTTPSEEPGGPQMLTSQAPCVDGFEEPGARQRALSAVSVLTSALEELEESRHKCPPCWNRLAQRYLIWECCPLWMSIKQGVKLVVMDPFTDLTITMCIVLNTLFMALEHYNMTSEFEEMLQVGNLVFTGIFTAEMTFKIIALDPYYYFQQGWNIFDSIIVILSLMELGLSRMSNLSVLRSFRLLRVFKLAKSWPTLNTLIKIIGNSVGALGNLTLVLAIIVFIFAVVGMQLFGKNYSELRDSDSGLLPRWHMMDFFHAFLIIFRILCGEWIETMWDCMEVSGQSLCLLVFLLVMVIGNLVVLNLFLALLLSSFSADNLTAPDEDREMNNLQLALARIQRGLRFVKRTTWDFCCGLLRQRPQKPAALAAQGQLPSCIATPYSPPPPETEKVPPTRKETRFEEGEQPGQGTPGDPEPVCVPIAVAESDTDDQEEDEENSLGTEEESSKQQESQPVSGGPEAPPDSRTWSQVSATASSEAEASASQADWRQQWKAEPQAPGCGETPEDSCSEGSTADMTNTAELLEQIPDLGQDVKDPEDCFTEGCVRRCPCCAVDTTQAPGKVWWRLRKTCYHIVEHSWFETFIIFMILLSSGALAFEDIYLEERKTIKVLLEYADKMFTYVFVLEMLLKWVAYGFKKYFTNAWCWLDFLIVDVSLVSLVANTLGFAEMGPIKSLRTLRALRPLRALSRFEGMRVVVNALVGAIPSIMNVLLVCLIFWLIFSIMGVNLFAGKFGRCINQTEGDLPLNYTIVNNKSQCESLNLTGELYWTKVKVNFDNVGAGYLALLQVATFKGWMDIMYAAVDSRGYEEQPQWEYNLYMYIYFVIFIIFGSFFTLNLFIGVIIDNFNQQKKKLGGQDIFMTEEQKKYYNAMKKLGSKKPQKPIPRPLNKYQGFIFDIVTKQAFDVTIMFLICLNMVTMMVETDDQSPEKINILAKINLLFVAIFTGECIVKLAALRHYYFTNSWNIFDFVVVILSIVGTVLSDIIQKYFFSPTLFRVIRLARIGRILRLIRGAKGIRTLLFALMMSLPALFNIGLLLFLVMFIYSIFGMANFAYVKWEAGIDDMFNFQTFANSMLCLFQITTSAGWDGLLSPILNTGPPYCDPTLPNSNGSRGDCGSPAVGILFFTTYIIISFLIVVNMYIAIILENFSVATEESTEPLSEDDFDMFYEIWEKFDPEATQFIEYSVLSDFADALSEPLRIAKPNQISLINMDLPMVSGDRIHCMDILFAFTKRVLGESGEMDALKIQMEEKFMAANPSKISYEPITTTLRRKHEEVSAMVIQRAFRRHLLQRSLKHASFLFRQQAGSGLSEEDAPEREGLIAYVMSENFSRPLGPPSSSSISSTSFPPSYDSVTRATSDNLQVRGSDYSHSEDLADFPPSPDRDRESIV

[5] = test system: NaV currents in rat dorsal root ganglion (DRG) neurons; assay: Whole-cell patch clamp, sodium current in DRG neurons; format: cell-based; details: F-11 rat/mouse fusion cell line, DRG neuron, read-out: IC50 sodium current
Method in brief: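 Male rat DRG neurons (180–200 g donors) were dissociated with collagenase IV (2 mg/mL) then trypsin (10 mg/mL) for 30 min, plated on poly-L-lysine and grown in Neurobasal with FBS and B27. Whole-cell voltage clamp used 3–4 MΩ electrodes. I/V steps ran from −90 to +40 mV in 10 mV increments, 50 ms each.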

[6] = Systemic toxicity, subcutaneous injection; format: in vivo, rat; details: Sprague-Dawley, rat, in vivo, sc
SD rats = assay: Systemic toxicity, subcutaneous injection; format: in vivo, rat; details: TI = LD50/ED50, s.c.
[7] = Systemic toxicity, intravenous; details: ICR, mouse, in vivo
rats [8] = assay: Gingival incision pain model; format: in vivo, rat
Method in brief: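 Oral pain models in rats under 1%–3% isoflurane, with test compound given as local anesthetic. Food intake and body-weight change were measured on a precision balance over 24 h. Facial grooming was video-recorded for 1 h after dosing.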

Row | SMILES | k′ NaV1.5 (NaV1.5) | further results
1 | CCCNC(C)C(=O)Nc1c(C)csc1C(=O)OC (stereo not shown) [AT, Methyl 4-methyl-3-(2-(propylamino)propanamido)thiophene-2-carboxylate, reference compound] | 63 | motor block duration (rats [1]): 90 min; subcutaneous infiltration duration (rats [2]): 120 min; anesthesia result in acute inflammation model through plantar incision (rats [3]): underperformed; duration of action (anesthesia) under CFA-induced chronic inflammation (rats [4]): 30 min; IC50 [5]: 71.2 ± 3.06 µM; LD50 at 24 h [6]: 598 mg/kg; TI (SD rats): 125.83; LD50 [7]: 38.3 mg/kg; face grooming frequency (rats [8]): significantly lowered
2 | COC(=O)c1scc(C)c1NC(=O)C(C)N1CCNCC1 (stereo not shown) [AT-1, methyl 4-methyl-3-(2-(piperazin-1-yl)propanamido)thiophene-2-carboxylate] | 80.8 | subcutaneous infiltration duration (rats [2]): 240 min
3 | COC(=O)c1scc(C)c1NC(=O)C(C)N1CCN(C)C(C)C1 (stereo not shown) [AT-2, Methyl 3-(2-(3,4-dimethylpiperazin-1-yl)propanamido)-4-methylthiophene-2-carboxylate] | 92 | –
4 | COC(=O)c1scc(C)c1NC(=O)C(C)N1CCCCC1 (stereo not shown) [AT-3, Methyl 4-methyl-3-(2-(piperidin-1-yl)propanamido)thiophene-2-carboxylate] | 1.1 | –
5 | COC(=O)c1scc(C)c1NC(=O)C(C)N1CC(C)CC(C)C1 (stereo not shown) [AT-4, Methyl 3-(2-(3,5-dimethylpiperidin-1-yl)propanamido)-4-methylthiophene-2-carboxylate] | 71.2 | –
6 | COC(=O)c1scc(C)c1NC(=O)C(C)N1CCOCC1 (stereo not shown) [AT-5, Methyl 4-methyl-3-(2-morpholinopropanamido)thiophene-2-carboxylate] | 18.4 | –
7 | COC(=O)c1scc(C)c1NC(=O)C(C)N1CCOCC1C (stereo not shown) [AT-6, Methyl 4-methyl-3-(2-(3-methylmorpholino)propanamido)thiophene-2-carboxylate] | 28 | –
8 | COC(=O)c1scc(C)c1NC(=O)C(C)N1C(C)COCC1C (stereo not shown) [AT-7, Methyl 3-(2-(3,5-dimethylmorpholino)propanamido)-4-methylthiophene-2-carboxylate] | 24 | –
9 | COC(=O)c1scc(C)c1NC(=O)C(C)N1CC(C)OC(C)(C)C1 (stereo not shown) [AT-8, Methyl 4-methyl-3-(2-(2,2,6-trimethylmorpholino)propanamido)thiophene-2-carboxylate] | 36.8 | –
10 | COC(=O)c1scc(C)c1NC(=O)C(C)N1CCSCC1 (stereo not shown) [AT-9, Methyl 4-methyl-3-(2-thiomorpholinopropanamido)thiophene-2-carboxylate] | 48.6 | –
11 | COC(=O)c1scc(C)c1NC(=O)C(C)N1CCS(=O)(=O)CC1 (stereo not shown) [AT-10, Methyl 3-(2-(1,1-dioxidothiomorpholino)propanamido)-4-methylthiophene-2-carboxylate] | 0 | –
12 | COC(=O)c1scc(C)c1NC(=O)C(C)N1CCN(C)CC1 (stereo not shown) [AT-11, Methyl 4-methyl-3-(2-(4-methylpiperazin-1-yl)propanamido)thiophene-2-carboxylate] | 8 | subcutaneous infiltration duration (rats [2]): 260 min
13 | CCN1CCN(C(C)C(=O)Nc2c(C)csc2C(=O)OC)CC1 (stereo not shown) [AT-12, Methyl 3-(2-(4-ethylpiperazin-1-yl)propanamido)-4-methylthiophene-2-carboxylate] | 1.2 | –
14 | COC(=O)c1scc(C)c1NC(=O)C(C)N1CCN(C(C)C)CC1 (stereo not shown) [AT-13, Methyl 3-(2-(4-isopropylpiperazin-1-yl)propanamido)-4-methylthiophene-2-carboxylate] | 23.2 | motor block duration (rats [1]): 140 min; duration of effective sensory blockade (rats [1]): 145 min; subcutaneous infiltration duration (rats [2]): 275 min; anesthesia result in acute inflammation model through plantar incision (rats [3]): improved results
15 | COC(=O)c1scc(C)c1NC(=O)C(C)N1CCN(CC2CC2)CC1 (stereo not shown) [AT-14, Methyl 3-(2-(4-(cyclopropylmethyl)piperazin-1-yl)propanamido)-4-methylthiophene-2-carboxylate] | 22 | –
16 | COC(=O)c1scc(C)c1NC(=O)C(C)N1CCN(C(C)(C)C)CC1 (stereo not shown) [AT-15, Methyl 3-(2-(4-(tert-butyl)piperazin-1-yl)propanamido)-4-methylthiophene-2-carboxylate] | 116.4 | motor block duration (rats [1]): 210 min; duration of effective sensory blockade (rats [1]): 190 min; subcutaneous infiltration duration (rats [2]): 205 min
17 | CCCN1CCN(C(C)C(=O)Nc2c(C)csc2C(=O)OC)CC1 (stereo not shown) [AT-16, Methyl 4-methyl-3-(2-(4-propylpiperazin-1-yl)propanamido)thiophene-2-carboxylate] | 42.4 | –
18 | COC(=O)c1scc(C)c1NC(=O)C(C)N1CCN(c2ccccc2)CC1 (stereo not shown) [AT-18, Methyl 4-methyl-3-(2-(4-phenylpiperazin-1-yl)propanamido)thiophene-2-carboxylate] | 57.8 | –
19 | COC(=O)c1scc(C)c1NC(=O)C(C)N1CCN(CCO)CC1 (stereo not shown) [AT-19, Methyl 3-(2-(4-(2-hydroxyethyl)piperazin-1-yl)propanamido)-4-methylthiophene-2-carboxylate] | 92 | –
20 | COCCN1CCN(C(C)C(=O)Nc2c(C)csc2C(=O)OC)CC1 (stereo not shown) [AT-20, Methyl 3-(2-(4-(2-methoxyethyl)piperazin-1-yl)propanamido)-4-methylthiophene-2-carboxylate] | 92 | –
21 | COC(=O)c1scc(C)c1NC(=O)CN1CCN(C(C)C)CC1 [AT-21, Methyl 3-(2-(4-isopropylpiperazin-1-yl)acetamido)-4-methylthiophene-2-carboxylate] | 5.8 | subcutaneous infiltration effect compared with AT (rats [2]): fewer effects than AT
22 | CCC(C(=O)Nc1c(C)csc1C(=O)OC)N1CCN(C(C)C)CC1 (stereo not shown) [AT-22, Methyl 3-(2-(4-isopropylpiperazin-1-yl)butanamido)-4-methylthiophene-2-carboxylate] | 21.4 | motor block duration (rats [1]): 240 min; duration of effective sensory blockade (rats [1]): 220 min; subcutaneous infiltration duration (rats [2]): 260 min
23 | COCCN(CCOC)C(C)C(=O)Nc1c(C)csc1C(=O)OC (stereo not shown) [AT-23, Methyl 3-(2-(bis(2-methoxyethyl)amino)propanamido)-4-methylthiophene-2-carboxylate] | 43.6 | –
24 | CCN(CCO)C(C)C(=O)Nc1c(C)csc1C(=O)OC (stereo not shown) [AT-24, Methyl 3-(2-(ethyl(2-hydroxyethyl)amino)propanamido)-4-methylthiophene-2-carboxylate] | 27.6 | –
25 | COC(=O)c1scc(C)c1NC(=O)C(C)N(CCO)CCO (stereo not shown) [AT-25, Methyl 3-(2-(bis(2-hydroxyethyl)amino)propanamido)-4-methylthiophene-2-carboxylate] | 12.1 | –
26 | COC(=O)c1scc(C)c1NC(=O)C(C)NCCN1CCOCC1 (stereo not shown) [AT-26, Methyl 4-methyl-3-(2-((2-morpholinoethyl)amino)propanamido)thiophene-2-carboxylate] | 72.4 | –
27 | CCCNC(C)C(=O)Nc1c(C)csc1C(=O)OCC (stereo not shown) [AT-27, Ethyl 4-methyl-3-(2-(propylamino)propanamido)thiophene-2-carboxylate] | 0.6 | –
28 | CCCNC(C)C(=O)Nc1c(C)csc1C(=O)OCCC (stereo not shown) [AT-28, Propyl 4-methyl-3-(2-(propylamino)propanamido)thiophene-2-carboxylate] | 38 | –
29 | CCCCOC(=O)c1scc(C)c1NC(=O)C(C)NCCC (stereo not shown) [AT-29, Butyl 4-methyl-3-(2-(propylamino)propanamido)thiophene-2-carboxylate] | 35 | –
30 | CCCNC(C)C(=O)Nc1c(C)csc1C(=O)OCC(C)C (stereo not shown) [AT-30, Isobutyl 4-methyl-3-(2-(propylamino)propanamido)thiophene-2-carboxylate] | 105.4 | –
